Experimental findings from ChEMBL document CHEMBL3860024, “New cinnamic - N-benzylpiperidine and cinnamic - N,N-dibenzyl(N-methyl)amine hybrids as Alzheimer-directed multitarget drugs with antioxidant, cholinergic, neuroprotective and neurogenic properties” (Eur J Med Chem, 2016) are described below.

The source made the active and inactive calls. The calls are words filed in the database; no cut-off is given here.

The target of data set [1] is T1, Acetylcholinesterase (Homo sapiens, UniProt P22303). As to the kind of experiment: Inhibition of human recombinant AChE using acetylthiocholine iodide as substrate preincubated for 5 mins followed by substrate addition measured for 5 mins by Ellman's method. For orientation: In Ellman's method for cholinesterases, released thiocholine reacts with DTNB.
T1 sequence (P22303 whole entry): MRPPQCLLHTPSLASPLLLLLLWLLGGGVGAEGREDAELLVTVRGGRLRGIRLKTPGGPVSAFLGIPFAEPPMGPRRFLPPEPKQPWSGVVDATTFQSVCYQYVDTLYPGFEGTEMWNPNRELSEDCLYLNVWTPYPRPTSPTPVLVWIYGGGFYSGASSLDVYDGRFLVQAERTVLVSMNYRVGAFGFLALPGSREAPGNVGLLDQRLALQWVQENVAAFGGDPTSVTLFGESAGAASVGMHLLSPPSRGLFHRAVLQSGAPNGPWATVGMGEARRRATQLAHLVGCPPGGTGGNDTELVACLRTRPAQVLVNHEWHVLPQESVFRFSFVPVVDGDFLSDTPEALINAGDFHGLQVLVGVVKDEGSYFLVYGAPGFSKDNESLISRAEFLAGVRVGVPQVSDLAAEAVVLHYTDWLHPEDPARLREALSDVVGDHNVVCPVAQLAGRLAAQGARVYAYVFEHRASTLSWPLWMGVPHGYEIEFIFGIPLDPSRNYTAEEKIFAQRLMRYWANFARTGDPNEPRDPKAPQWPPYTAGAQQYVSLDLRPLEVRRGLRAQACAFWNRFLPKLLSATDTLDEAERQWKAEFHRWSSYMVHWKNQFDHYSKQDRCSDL
The target of data set [2] is T2, Cholinesterase (Homo sapiens, UniProt P06276). Description: Inhibition of human serum BuChE at 10 uM using butyrylthiocholine as substrate preincubated for 5 mins followed by substrate addition measured for 5 mins by Ellman's method relative to control. The method in brief:
(§1)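 Spectrophotometric Ellman assay with recombinant human AChE or BuChE from human serum. Percent inhibition is given at a single concentration of 10 µM. Results are mean ± SEM, n = 5.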

Data set [3] concerns the target T3, Amine oxidase [flavin-containing] A (Homo sapiens, UniProt P21397).
T3 sequence (P21397 whole entry): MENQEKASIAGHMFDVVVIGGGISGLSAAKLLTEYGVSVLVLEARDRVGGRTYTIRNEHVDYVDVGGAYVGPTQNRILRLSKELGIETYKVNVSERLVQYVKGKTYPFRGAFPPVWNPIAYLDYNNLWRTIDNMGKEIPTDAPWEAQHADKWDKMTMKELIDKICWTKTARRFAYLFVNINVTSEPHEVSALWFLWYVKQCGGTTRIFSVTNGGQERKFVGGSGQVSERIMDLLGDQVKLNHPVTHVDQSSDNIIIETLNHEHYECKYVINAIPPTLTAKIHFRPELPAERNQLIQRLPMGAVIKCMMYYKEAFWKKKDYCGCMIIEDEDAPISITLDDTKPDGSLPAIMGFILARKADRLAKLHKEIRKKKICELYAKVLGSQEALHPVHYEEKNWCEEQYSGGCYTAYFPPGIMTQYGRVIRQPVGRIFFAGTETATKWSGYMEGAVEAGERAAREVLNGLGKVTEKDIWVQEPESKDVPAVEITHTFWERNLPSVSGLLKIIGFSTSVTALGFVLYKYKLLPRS
Description: Inhibition of human recombinant MAOA at 100 uM using p-tyramine as substrate incubated for 15 mins by fluorimetric method. Conditions: 0.25 h. The method in brief: (§2)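 Recombinant hMAO-A or hMAO-B (baculovirus-infected BTI insect cells), amount set to oxidize 165 pmol p-tyramine/min, preincubated with compound 15 min at 37 °C. Reaction started with Amplex Red, 1 U/mL horseradish peroxidase and 1 mM p-tyramine. Resorufin fluorescence read at 37 °C (ex 545/em 590 nm), minus enzyme-free phosphate-buffer background.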

Data set [4] has as its target T4, Amine oxidase [flavin-containing] B (Homo sapiens, UniProt P27338).
T4 sequence (P27338 whole entry): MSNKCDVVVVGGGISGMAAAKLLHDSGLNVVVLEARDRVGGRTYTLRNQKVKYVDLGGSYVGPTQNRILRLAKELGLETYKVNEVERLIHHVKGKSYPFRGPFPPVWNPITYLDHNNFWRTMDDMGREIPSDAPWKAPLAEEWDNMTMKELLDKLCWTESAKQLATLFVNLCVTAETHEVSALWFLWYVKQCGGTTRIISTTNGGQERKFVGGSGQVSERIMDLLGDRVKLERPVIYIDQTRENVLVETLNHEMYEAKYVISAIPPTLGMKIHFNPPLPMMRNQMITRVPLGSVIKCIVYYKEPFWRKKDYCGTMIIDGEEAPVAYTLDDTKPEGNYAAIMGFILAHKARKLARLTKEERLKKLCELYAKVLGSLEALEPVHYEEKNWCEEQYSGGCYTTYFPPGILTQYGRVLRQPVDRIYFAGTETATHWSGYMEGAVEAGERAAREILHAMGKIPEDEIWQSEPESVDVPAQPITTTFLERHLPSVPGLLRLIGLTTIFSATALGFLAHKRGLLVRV
As to the kind of experiment: Inhibition of human recombinant MAOB at 100 uM using p-tyramine as substrate incubated for 15 mins by fluorimetric method. Conditions: 0.25 h. The procedure, abridged: as §2

Data set [5] in a line: Antioxidant activity assessed as AAPH free radical scavenging activity by measuring trolox equivalent by oxygen radical absorbance capacity method. The class given is functional. The procedure, abridged: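 Oxygen radical absorbance capacity (ORAC) assay with trolox as the standard. Fluorescence was read on a plate reader with 485-P excitation and 520-P emission filters. Values are expressed as trolox equivalents, mean ± SEM (n = 5).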

The next data set deals with SH-SY5Y. Description: Neuroprotective activity against rotenone/oligomycin A-induced mitochondrial oxidative stress in human SH-SY5Y cells assessed as increase in cell viability at 0.3 uM after 24 hrs by MTT assay relative to control. The class given is functional. The method in brief: (§3)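 SH-SY5Y cells, passage <13, were seeded at 8x10^4/well for 2 days. Then co-incubated 24 h with compound (0.1, 0.3, 1, 3 µM) plus rotenone 30 µM/oligomycin A 10 µM in F-12/EMEM with 1% FBS; 0.1% DMSO vehicle and 10 nM melatonin control. MTT 0.5 mg/ml final, 2 h at 37 °C, formazan in DMSO read at 540 nm. Normalized to untreated control; triplicates of ≥3 cultures, mean ± SEM.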

Data set [6] can be described thus: Potentiation of rotenone/oligomycin A-induced mitochondrial oxidative stress in human SH-SY5Y cells at 0.1 to 3 uM after 24 hrs by MTT assay. The class given is ADME, cell-based. The procedure, abridged: as §3
On the technique in general: Tetrazolium dyes change colour on reduction, which living cells bring about.

Data set [7] has as its target T2, Cholinesterase. Description: Inhibition of human serum BuChE using butyrylthiocholine as substrate preincubated for 5 mins followed by substrate addition measured for 5 mins by Ellman's method. The procedure, abridged: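 Spectrophotometric Ellman assay with butyrylcholinesterase from human serum, with donepezil as reference. IC50 is reported in µM as mean ± SEM, n = 5.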

Data set [8] addresses T3, Amine oxidase [flavin-containing] A. Description: Inhibition of human recombinant MAOA using p-tyramine as substrate incubated for 15 mins by fluorimetric method.
The target in data set [9] is T4, Amine oxidase [flavin-containing] B.
Data set [10] has as its target Beta-secretase 1 (Homo sapiens) (UniProt P56817). As to the kind of experiment: Inhibition of human BACE1 at 10 uM using Rh-EVNLDAEFK-Quencher as substrate after 60 mins by FRET assay relative to control. The method in brief: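 FRET-based assay on human recombinant BACE-1, run per the manufacturer's protocol; compounds tested at 10 μM, read as percent inhibition.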

For data set [11], the system named is Neural stem cell. As to the kind of experiment: Induction of differentiation of C57BL/6 mouse subgranular zone-derived neural stem cell into neuronal phenotype assessed as increase in level of beta-3 tubulin expressing cells in neurosphere at 10 uM preincubated for 7 days followed by cell attachment onto poly-L-lysine-coated coverslip in presence of serum and absence of exogenous growth factor for 3 days by DAPI staining-based florescence microscopy. The class given is functional. The procedure, abridged: (§4)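 Adult (3-month) male C57BL/6 mouse SGZ dentate gyrus neural stem cells grown as neurospheres for 7 days with compound (10 µM). Then adhered on 100 μg/mL poly-L-lysine coverslips for 3 more days with serum, without exogenous growth factors, compound present. Immunocytochemistry for β-III-tubulin (TuJ) and MAP-2 with Alexa-fluor secondaries and DAPI nuclei, imaged by fluorescence microscopy, inner and distal neurosphere areas.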

For data set [12], the system named is Neural stem cell. As to the kind of experiment: Induction of differentiation of C57BL/6 mouse subgranular zone-derived neural stem cell into neuronal phenotype assessed as increase in level of MAP2 expressing cells in neurosphere at 10 uM preincubated for 7 days followed by cell attachment onto poly-L-lysine-coated coverslip in presence of serum and absence of exogenous growth factor for 3 days by DAPI staining-based florescence microscopy. The class given is functional. The procedure, abridged:
as §4

Data set [13] addresses T1, Acetylcholinesterase. As to the kind of experiment: Inhibition of human recombinant AChE at 10 uM using acetylthiocholine iodide as substrate preincubated for 5 mins followed by substrate addition measured for 5 mins by Ellman's method relative to control. The method in brief:
as §1

T2 sequence (P06276 whole entry): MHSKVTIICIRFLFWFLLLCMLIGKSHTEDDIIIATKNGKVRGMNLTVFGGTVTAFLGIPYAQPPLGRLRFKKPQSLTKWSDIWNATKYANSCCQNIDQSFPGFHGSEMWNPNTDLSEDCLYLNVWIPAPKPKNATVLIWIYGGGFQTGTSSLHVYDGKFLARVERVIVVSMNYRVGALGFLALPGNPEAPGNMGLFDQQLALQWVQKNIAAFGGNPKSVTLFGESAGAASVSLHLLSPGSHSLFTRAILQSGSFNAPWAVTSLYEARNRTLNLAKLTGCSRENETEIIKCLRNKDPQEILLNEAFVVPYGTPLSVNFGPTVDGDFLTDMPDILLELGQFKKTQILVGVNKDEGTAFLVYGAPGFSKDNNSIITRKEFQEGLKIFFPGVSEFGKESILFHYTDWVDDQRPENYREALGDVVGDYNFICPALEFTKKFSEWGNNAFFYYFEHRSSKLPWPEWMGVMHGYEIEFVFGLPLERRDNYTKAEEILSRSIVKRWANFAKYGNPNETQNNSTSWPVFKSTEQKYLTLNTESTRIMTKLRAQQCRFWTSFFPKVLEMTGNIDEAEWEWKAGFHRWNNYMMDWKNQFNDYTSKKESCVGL
Sequence of Beta-secretase 1 (Homo sapiens) (P56817 whole entry): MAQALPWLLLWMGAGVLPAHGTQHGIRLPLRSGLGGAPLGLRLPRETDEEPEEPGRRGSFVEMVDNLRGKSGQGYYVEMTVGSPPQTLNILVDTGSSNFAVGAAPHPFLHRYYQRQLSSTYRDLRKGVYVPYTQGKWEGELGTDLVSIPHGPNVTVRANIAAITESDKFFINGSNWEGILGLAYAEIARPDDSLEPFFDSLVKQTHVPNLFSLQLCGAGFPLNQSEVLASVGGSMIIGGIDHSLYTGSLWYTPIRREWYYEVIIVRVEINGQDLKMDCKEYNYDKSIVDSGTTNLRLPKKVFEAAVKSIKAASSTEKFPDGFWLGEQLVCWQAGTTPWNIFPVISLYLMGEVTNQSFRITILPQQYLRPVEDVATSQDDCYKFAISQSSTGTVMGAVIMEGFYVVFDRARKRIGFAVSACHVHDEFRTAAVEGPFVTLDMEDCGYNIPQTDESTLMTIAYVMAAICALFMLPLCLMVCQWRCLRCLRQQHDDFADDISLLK

One may read the IC50 as the midpoint of a concentration-inhibition curve. One may read the inhibition as the percentage by which the read-out fell short of the control. Regarding `CN(Cc1ccccc1)Cc1ccc(NC(=O)/C=C/c2cccc(O)c2)cc1`, at Acetylcholinesterase [1], the IC50 came out at 3.49 µM. The molecule further displayed an inhibition against Cholinesterase [2] of 46%. For the same molecule, the inhibition at 100 µM in [3] and in data set [4] was 45 to 55% each time. For the same molecule, the Activity in data set [5] was 3.2 equiv; in the data set on SH-SY5Y it was 30 - 35%; in [6], “Non-Toxic”.

In the case of `O=C(/C=C/c1ccc(O)cc1)NCCC1CCN(Cc2ccccc2)CC1`, the IC50 was 1.01 µM on Acetylcholinesterase [1], 0.93 µM at Cholinesterase [7], 57.5 µM in [8] and above 100 µM in data set [9]. Moreover, the Activity in [5] was 1.7 equiv.

For `COc1ccc(/C=C/C(=O)NCCC2CCN(Cc3ccccc3)CC2)c(OC)c1`, the IC50 is 0.63 µM on Acetylcholinesterase [1], 4.39 µM against Cholinesterase [7], above 100 µM in data set [8] and above 100 µM in data set [9].

In the case of `COc1ccc(/C=C/C(=O)Nc2ccc(CN(C)Cc3ccccc3)cc2)cc1`, the IC50 was 5.76 µM at Acetylcholinesterase [1], above 100 µM in [8] and above 100 µM in [9]. Further, the inhibition was 25% against Cholinesterase [2] and 23 to 33% in data set [10].

For `COc1cc(/C=C/C(=O)Nc2cccc(CN(C)Cc3ccccc3)c2)ccc1O`, the IC50 on Acetylcholinesterase [1] stood at 5.99 µM; on Cholinesterase [7] it was 5.89 µM; in data set [8], 4.5 µM; in data set [9], 7.7 µM. Further, the Activity in data set [5] was 1.4 equiv; in the data set with SH-SY5Y, 30 - 35%; in data set [6], “Non-Toxic”. The molecule further had an inhibition in [10] of 23 to 33%.

Take `COc1cccc(/C=C/C(=O)Nc2ccc(CN(C)Cc3ccccc3)cc2)c1`: the IC50 was 4.67 µM at Acetylcholinesterase [1], above 100 µM in [8] and above 100 µM in [9]. The inhibition is 35% at Cholinesterase [2] and 23 to 33% in data set [10]. Further, the Activity in [5] came to 0.6 equiv.

In the case of `COc1cccc(/C=C/C(=O)NCCC2CCN(Cc3ccccc3)CC2)c1`, the IC50 on Acetylcholinesterase [1] was 0.75 µM; at Cholinesterase [7], 0.98 µM; in [9], above 100 µM. In addition, the inhibition at 100 µM in data set [3] is 45 to 55%.

As for `O=C(/C=C/c1ccc(O)c(O)c1)NCCC1CCN(Cc2ccccc2)CC1`, the IC50 was 1.75 µM at Acetylcholinesterase [1], 0.69 µM against Cholinesterase [7], 3.5 µM in data set [8] and 6 µM in data set [9]. Besides, in data set [5], the Activity was 1 equiv. Also, the outcome in the data set on Neural stem cell [11] and with Neural stem cell [12] was Active.

With `COc1ccc(/C=C/C(=O)NCCC2CCN(Cc3ccccc3)CC2)cc1`, the IC50 at Acetylcholinesterase [1] was found to be 0.49 µM; against Cholinesterase [7] it was 0.76 µM. Moreover, the inhibition at 100 µM in [3] and in [4] was 45 to 55% throughout.

With `COc1ccc(/C=C/C(=O)Nc2ccc(CN(C)Cc3ccccc3)cc2)cc1OC`, the IC50 on Acetylcholinesterase [1] was 3.98 µM; against Cholinesterase [7], above 10 µM. The Activity in data set [5] stood at 0.4 equiv.

For `O=C(/C=C/c1ccc(O)cc1O)NCCC1CCN(Cc2ccccc2)CC1`, the IC50 was 0.99 µM on Acetylcholinesterase [1], 0.26 µM against Cholinesterase [7], 5.5 µM in data set [8] and 8.3 µM in data set [9]. For the same molecule, the Activity in data set [5] was determined as 1.3 equiv.

With `COc1cc(/C=C/C(=O)NCCC2CCN(Cc3ccccc3)CC2)ccc1O`, the IC50 on Acetylcholinesterase [1] was determined as 0.39 µM; at Cholinesterase [7], 0.076 µM; in data set [8], 11.4 µM; in data set [9] it was 13.1 µM. Moreover, the values for the Activity (in data set [5]; with SH-SY5Y; in [6]) were 1.8 equiv, 30 - 35% and “Non-Toxic”, respectively.

As for `CN(Cc1ccccc1)Cc1ccc(NC(=O)/C=C/c2ccc(O)cc2)cc1`, the inhibition on Acetylcholinesterase [13] is 46%; on Cholinesterase [2], 30%. The results for the IC50 in [8] and in data set [9] were 29.7 µM and 29 µM, respectively. Further, in data set [5], the Activity came to 1.8 equiv.

As for `COc1ccc(/C=C/C(=O)Nc2ccc(CN(C)Cc3ccccc3)cc2)c(OC)c1`, the IC50 is 8.73 µM on Acetylcholinesterase [1], above 10 µM against Cholinesterase [7], above 100 µM in data set [8] and above 100 µM in [9]. Moreover, the Activity in data set [5] came to 0.5 equiv.

As for `COc1ccc(/C=C/C(=O)NCCC2CCN(Cc3ccccc3)CC2)cc1OC`, the IC50 was 0.26 µM on Acetylcholinesterase [1], 0.69 µM against Cholinesterase [7] and above 100 µM in data set [8]. In addition, the inhibition at 100 µM in data set [4] was 45 to 55%. The Activity in data set [5] is 0.4 equiv.

As for `O=C(/C=C/c1cccc(O)c1)NCCC1CCN(Cc2ccccc2)CC1`, the IC50 on Acetylcholinesterase [1] is 1.12 µM; against Cholinesterase [7], 1.02 µM; in data set [9], above 100 µM. Besides, the inhibition at 100 µM in [3] is 45 to 55%. The Activity in data set [5] amounted to 2.2 equiv.

On to `COc1cc(/C=C/C(=O)Nc2ccc(CN(C)Cc3ccccc3)cc2)ccc1O`, for which the results for the inhibition (at Acetylcholinesterase [13]; against Cholinesterase [2]; in data set [10]) were 33%, 45% and 23 to 33%, respectively. For the same molecule, the Activity in data set [5] was 1.5 equiv.
